A word on the IC50: it is the concentration needed to halve the response being measured. Read a high IC50 as lower potency.

Four molecules from ChEMBL document CHEMBL1159390, “Plakortides M and N, bioactive polyketide endoperoxides from the Caribbean marine sponge Plakortis halichondrioides” (J Nat Prod, 2003) can be followed below.

The subject of test [1] is Mycobacterium tuberculosis. Nature of the test: Antitubercular activity against Mycobacterium tuberculosis H37Rv at 6.25 ug/mL. Format: functional, organism-based.
The subject of the next test is Plasmodium falciparum. As to the kind of experiment: Antimalarial activity against Plasmodium falciparum. Format: functional, organism-based.
The next test deals with IGROV-1. As to the kind of experiment: Cytotoxicity against human IGROV1 cells. Format: functional, cell-based. In outline:
(§1)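 Tested in the NCI in vitro antitumor screen of 60 human tumour cell lines, after a prior NCI three-cell-line, one-dose primary anticancer assay.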

The next test relates to HT-29. Nature of the test: Cytotoxicity against human HT-29 cells. Format: functional, cell-based. In outline:
as §1

The test system of a further test is U-251. Nature of the test: Cytotoxicity against human U251 cells. Format: functional, cell-based. The method, boiled down:
as §1

The test system of another test is T47D. As to the kind of experiment: Cytotoxicity against human T47D cells. Format: functional, cell-based. In outline: as §1
Another test concerns DU-145. Nature of the test: Cytotoxicity against human DU145 cells. Format: functional, cell-based. The method, boiled down:
as §1

A short description of test [2]: Cytotoxicity against human […] cells. In kind it is functional, cell-based. In outline: as §1
In the next test the test system is 786-0. As to the kind of experiment: Cytotoxicity against human 786-0 cells. In kind it is functional, cell-based. In outline:
as §1

A further test deals with M14. As to the kind of experiment: Cytotoxicity against human M14 cells. Format: functional, cell-based. The method, boiled down: as §1
The next test concerns SR. Nature of the test: Cytotoxicity against human SR cells. In kind it is functional, cell-based. The method, boiled down:
as §1

A further test has as its system SK-MEL-2. Nature of the test: Cytotoxicity against human SK-MEL-2 cells. In kind it is functional, cell-based. In outline:
as §1

The subject of another test is ACHN. As to the kind of experiment: Cytotoxicity against human ACHN cells. In kind it is functional, cell-based. In outline:
as §1

The test system of the next test is CCRF-CEM. As to the kind of experiment: Cytotoxicity against human CCRF-CEM cells. Format: functional, cell-based. In outline: as §1
Another test relates to NCI/ADR-RES. Nature of the test: Cytotoxicity against human NCI/ADR-RES cells. In kind it is functional, cell-based. The method, boiled down:
as §1

For a further test, the system named is MCF7. Nature of the test: Cytotoxicity against human MCF7 cells. Format: functional, cell-based. The method, boiled down:
as §1

For the next test, the system named is NCI-H460. As to the kind of experiment: Cytotoxicity against human NCI-H460 cells. Format: functional, cell-based. The method, boiled down: as §1
Another test concerns HOP-62. Nature of the test: Cytotoxicity against human HOP62 cells. In kind it is functional, cell-based. The method, boiled down:
as §1

The subject of a further test is OVCAR-3. As to the kind of experiment: Cytotoxicity against human OVCAR-3 cells. Format: functional, cell-based. The method, boiled down:
as §1

For a further test, the system named is SF-539. Nature of the test: Cytotoxicity against human SF539 cells. In kind it is functional, cell-based. The method, boiled down: as §1
The next test concerns COLO 205. Nature of the test: Cytotoxicity against human COLO205 cells. In kind it is functional, cell-based. In outline: as §1
The next test has as its system SK-OV-3. Nature of the test: Cytotoxicity against human SKOV3 cells. In kind it is functional, cell-based. The method, boiled down: as §1
A further test concerns UO-31. As to the kind of experiment: Cytotoxicity against human UO31 cells. Format: functional, cell-based. The method, boiled down:
as §1

The test system of the next test is HCT-116. As to the kind of experiment: Cytotoxicity against human HCT116 cells. In kind it is functional, cell-based. The method, boiled down:
as §1

A further test deals with LOX IMVI. Nature of the test: Cytotoxicity against human LOXIMVI cells. Format: functional, cell-based. In outline: as §1
Another test relates to SF-295. Nature of the test: Cytotoxicity against human SF295 cells. Format: functional, cell-based. In outline: as §1
The test system of the next test is PC-3. Nature of the test: Cytotoxicity against human PC3 cells. In kind it is functional, cell-based. In outline: as §1
A further test has as its system A549. Nature of the test: Cytotoxicity against human A549 cells. Format: functional, cell-based. The method, boiled down:
as §1

Each structure is given as a SMILES string. Calls of active or inactive are those of the source. No cut-off for these calls is given here.

Turning to `CC/C=C/[C@H](CC)C/C(=C/[C@@]1(CC)C[C@H](CC)[C@H](CC(=O)OC)OO1)CC`, in test [1], the result was inactive. The same molecule yielded a concentration for half-maximal inhibition (IC50) in the test with Plasmodium falciparum not below 50 µg/mL.
On to `CC/C=C/[C@H](CC)C/C(=C/[C@@]1(CC)C[C@H](CC)[C@H](CC(=O)O)OO1)CC` [PLAKORTIDE N], for which the half-maximal inhibitory concentration (IC50) in the test with IGROV-1 was 60 nM; in the test with HT-29 it was 500 nM; in the test with U-251, 500 nM; in the test with T47D, 1300 nM; in the test on DU-145, 400 nM; in [2], less than 10 nM. Besides, the IC50 in the test on 786-0 is 1300 nM; in the test with M14, 1600 nM; with SR, 100 nM; with SK-MEL-2, 1700 nM; in the test with ACHN, 200 nM; with CCRF-CEM, 100 nM. The concentration for half-maximal inhibition (IC50) was found to be 400 nM with NCI/ADR-RES; 1800 nM in the test on MCF7; 200 nM in the test with NCI-H460; 900 nM in the test on HOP-62; 1100 nM with OVCAR-3; 1500 nM in the test with SF-539. In addition, the half-inhibitory concentration (IC50) came out at 1300 nM in the test on COLO 205; 1900 nM in the test on SK-OV-3; 10 nM with UO-31; 400 nM in the test on HCT-116; 30 nM in the test with LOX IMVI; 300 nM in the test on SF-295. Also, the IC50 in the test with PC-3 is 300 nM; with A549, 100 nM.
Regarding `CC/C=C/[C@H](CC)C/C=C/[C@@]1(CC)C[C@H](CC)[C@H](CC(=O)OC)OO1`, in [1], the outcome was inactive.
Consider `CC/C=C/[C@H](CC)C/C=C/[C@@]1(CC)C[C@H](CC)[C@H](CC(=O)O)OO1` [PLAKORTIDE M], for which the IC50 was 600 nM in the test with IGROV-1; 1400 nM in the test with HT-29; 1700 nM with U-251; 2200 nM with T47D; 1900 nM with DU-145; 1300 nM in [2]. Also, the half-maximal inhibitory concentration (IC50) with 786-0 is 1600 nM; in the test on M14, 6800 nM; in the test on SR it was 400 nM; in the test on SK-MEL-2, 11100 nM; in the test with ACHN, 1700 nM; in the test on CCRF-CEM it was 200 nM. Also, the IC50 with NCI/ADR-RES stood at 1800 nM; in the test on MCF7, 2900 nM; in the test on NCI-H460, 1800 nM; in the test with HOP-62, 1600 nM; with OVCAR-3, 2000 nM; with SF-539, 1800 nM. For the same molecule, the IC50 with COLO 205 worked out at 1500 nM; in the test with SK-OV-3 it was 1300 nM; in the test on UO-31 it was 1400 nM; with HCT-116, 2000 nM; with LOX IMVI, 500 nM; with SF-295 it was 1800 nM. The IC50 was 1600 nM in the test with PC-3 and 1800 nM in the test with A549.
